Here are results for 47 compounds from PubChem BioAssay AID522 (The Scripps Research Institute Molecular Screening Center, 2006).

Screen size: about 65,000 compounds; about 1,200 (1.8%) were called active. This excerpt belongs to a sample that is enriched for actives. A number with no mark means an inactive call.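 How the source made its calls: active means activation above the mean activation of all tested compounds plus 3 SD (cut at about 50% in these data); inactive means the rest.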

In the assay the target is Steroidogenic factor 1 (Homo sapiens) (UniProt Q13285). Kind of assay: activators of human SF-1, primary screen, cell-based, CHO-K1, Gal4-SF-1 LBD, luciferase luminescence (AID 522). Particulars: CHO-K1 Gal4-SF-1 LBD luciferase reporter; at 10 µM; active compounds read high; % increase over DMSO SF-1-specific signal. An outline of the steps: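 Assay system – CHO-K1 cells with Gal4–hSF-1 LBD chimera plus Gal4-driven luciferase · Quantity – 4,000 cells per well · Times – compound added 1 h post-seeding, 20 h exposure at 37 °C, 5% CO2 · Measured by – luciferase light emission · Benchmarks – DMSO and mock-transfected background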
Sequence of Steroidogenic factor 1 (Homo sapiens) (Q13285 whole entry, looked up, the tested form may be a part): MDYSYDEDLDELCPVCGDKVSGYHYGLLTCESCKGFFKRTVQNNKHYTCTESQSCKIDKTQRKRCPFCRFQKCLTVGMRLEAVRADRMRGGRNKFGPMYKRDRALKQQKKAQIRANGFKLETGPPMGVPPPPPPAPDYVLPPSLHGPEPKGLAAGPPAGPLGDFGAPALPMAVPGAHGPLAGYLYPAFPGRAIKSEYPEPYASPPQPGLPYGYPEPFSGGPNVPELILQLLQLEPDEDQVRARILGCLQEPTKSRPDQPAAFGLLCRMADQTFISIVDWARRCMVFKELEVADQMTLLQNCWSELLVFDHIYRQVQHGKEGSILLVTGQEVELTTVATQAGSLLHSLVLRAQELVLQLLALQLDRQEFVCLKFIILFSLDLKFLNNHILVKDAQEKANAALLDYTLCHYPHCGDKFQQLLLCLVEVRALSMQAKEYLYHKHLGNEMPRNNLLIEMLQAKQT
A general note: In a reporter assay the amount or activity of a reporter protein is the signal.
Turning to `O=C(O)CSCc1nc2ccccc2s1`, the activation is 15.5%.
For `Cn1c(=O)n(C)c2cc(C(=O)Nc3ccc4c(c3)OCO4)ccc21` the value was 21.2%.
The result for `CCOC(=O)c1sc(=S)n2c1[nH]c(=O)c1ccc(C(=O)OC)cc12` reads -7.4%; that for `Cn1c(=O)c(C(=O)Nc2ncccn2)c(O)c2ccccc21`, 64.2% (active).
For `C=C(C)COc1ccc(-c2n[nH]c(C)c2-c2ccccc2OC)c(O)c1` the value was -12.7%; for `CCOc1ccccc1NC(=O)Nc1cc(OC)ccc1OC`, -10%.
Regarding `Nc1ccc(-c2nnc(-c3ccc(-c4ccccc4)cc3)o2)cc1`, the activation is 55.2% (active).
In the case of `CCn1c(COc2ccc(OC)cc2)nnc1SCC(=O)Nc1cc(OC)ccc1OC`, the activation was -13.5%.
For `COc1ccccc1N=C1SC(C)CN1C(=O)C1CCC1` (configuration not stated) the value was 1.8%; for `CC(C)(C)c1csc(NC2=NS(=O)(=O)c3ccccc32)n1`, 50.5% (active).
For `CCOc1ccc(-c2nnc(-c3ccco3)o2)cc1` the value was -48%; for `CCOC(=O)c1[nH]c2ccc(OC)cc2c1NC(=O)CCN1CCN(Cc2ccccc2)CC1`, -7.7%; for `Cn1c(=NC(=O)CSCC(=O)N2CCCCC2)sc2ccccc21`, 8.9%.
The result for `O=C(O)[C@@H]1CCCN1c1ncnc2sc3c(c12)CCC3` reads -13.4%.
As to `O=C1CC(N2CCN(C(c3ccccc3)c3ccccc3)CC2)C(=O)N1` (configuration not stated), the activation was -23%.
The result for `O=C(NCCCN1CCOCC1)c1cc(-c2ccc(Cl)cc2)on1` reads -2.4%; that for `O=C(O)CCC(=O)N(Cc1ccco1)c1nc(-c2ccccc2)cs1`, 9.9%.
Turning to `COc1cccc2sc(Nc3nc(C)c(C(C)=O)s3)nc12`, the activation was 109% (active).
On to `COc1ccccc1NC(=O)c1ccc(C)s1`, for which the activation was 50.1% (active).
For `CCOC(=O)c1c(C)[nH]c(C(=O)NCc2ccccc2OC)c1C` the value was 24.8%; for `CCCCOC(=O)NCN1C(=O)C2C3C=CC(C3)C2C1=O` (configuration not stated), -13.3%.
The result for `COc1cccc(-n2cc3c(c2-c2ccccc2)c(=O)n(C)c(=O)n3C)c1` reads -21.1%; that for `CCOC(=O)c1c(C)[nH]c(C(=O)COc2ccc3c(c2)OCO3)c1C`, 28.5%.
`Cc1ccnc(NC(=O)c2ccc(NC(=O)c3ccco3)cc2)c1`: the activation was 46.9%.
For `CNC(=O)c1ccc2nc(NC(C)=O)sc2c1`, the activation is 6.1%.
Consider `COc1cc2cc(CN(CCN3CCCC3)C(=O)Nc3ccccc3Cl)c(=O)[nH]c2cc1OC`, for which the activation was -8.6%.
Consider `CCc1nc(N2CCN(c3nc(C)cc(C)n3)CC2)c2oc3ccccc3c2n1`, for which the activation is 12%.
The result for `O=C(Nc1ccc(Cl)cn1)Nc1cccs1` reads 47.6%; that for `COc1ccc(-n2ncc3c(N4CCc5ccccc54)ncnc32)cc1`, 59.8% (active); that for `c1ccc(Nc2nc(-c3ccncc3)cs2)nc1`, 36.9%.
With `Cc1nc2nc(SCC(=O)NCc3ccco3)nn2c(C)c1Cc1ccccc1`, the activation was 5.7%.
For `CCOC(=O)c1cn(CC(=O)Nc2ccc(C(C)C)cc2)nn1` the value was 3.2%; for `O=C(Cn1cnc2c(cnn2-c2ccc(F)cc2)c1=O)NCCc1ccccc1`, -19.4%.
For `O=C(Cn1cnc2c(cnn2-c2ccccc2)c1=O)NCc1ccccc1` the value was 70.3% (active).
On to `O=C(Nc1ccc2c(c1)OCCO2)c1ccncc1`, for which the activation is 20.3%.
Turning to `CCN(C(=O)CSc1ncn[nH]1)c1cccc2ccccc12`, the activation was 16.4%.
With `C=CCn1c(CC(=O)Nc2cccc(OC)c2)nnc1SCC(=O)NC1CCCCC1`, the activation was 12.8%.
The result for `COc1ccc2nc(NC(=O)c3ccc(Br)s3)sc2c1` reads 72.8% (active); that for `CCOc1cc(C(=O)Nc2ncccn2)cc(OCC)c1OCC`, -1.3%; that for `COC(=O)[C@H](C(C)C)n1c(C)c(C(C)=O)c(C(C)=O)c1C`, 5.7%.
For the compound `CC1Cn2c(nnc2-c2cccs2)S1` (configuration not stated), the activation is -15.2%.
As to `Cc1cccc(NC(=O)c2ccccc2NC(=O)C(C)(C)C)n1`, the activation was -22.9%.
Consider `O=C1C(=O)N(CCN2CCOCC2)C(c2ccccn2)/C1=C(/O)c1ccc(Cl)cc1` (configuration not stated), for which the activation is -1.6%.
For `CCCC(=O)Nc1cccc(-c2cn3ccsc3n2)c1` the value was 45.8%; for `COc1ccc(-c2cn3ccsc3n2)cc1`, 53.3% (active); for `O=C1CCC(C(=O)Nc2ccc(OC(F)F)cc2)N1` (configuration not stated), -10.9%.
The result for `CC(=O)OC(C(=O)NC1CCCCC1)c1ccccc1` (configuration not stated) reads -11.8%.
